Ends that are not written are not given here.
Key:
[1] = Cytosolic peptide stability assay; conditions: for half-life: human, s9; for A02-SL9 epitope half-life reduced by (fold vs control): average of 4 experiments, Fig 3B
[2] = system: chymotryptic activity of proteasomes; assay: Proteasome chymotryptic activity in live PBMC; format: cell-based, human; conditions: PI pretreatment 30 min 37°C, increasing concentrations, Fig 1C
In short: (§1)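 Fresh PBMC were isolated from HIV-negative donor buffy coats by Ficoll-Hypaque and pretreated for 30 min at 37°C with increasing concentrations of test compound (DMSO solutions). Digitonin (0.0025% final) was added, then Suc-LLVY-Amc (chymotryptic) or BocLRR-Amc (tryptic), each at 50 µmol/L. Fluorescence was read every 5 min at 37°C. Maximum slope, minus no-cell background, was expressed as % of the DMSO control. MG-132 (10 µmol/L) was used as the specificity control. Data are from 6–8 donors.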

[3] = system: caspase-like activity of proteasomes; assay: Proteasome caspase-like activity in live PBMC; format: cell-based, human; conditions: PI pretreatment 30 min 37°C, Fig 1C
[4] = system: tryptic activity of proteasomes; assay: Proteasome tryptic activity in live PBMC; format: cell-based, human; conditions: increasing concentrations, Fig 1C
In short: as §1

[5] = system: aminopeptidase; assay: Aminopeptidase activity in live PBMC; format: cell-based, human; conditions: for Effect on aminopeptidase activities: live PBMC, increasing concentrations, Fig 1C
[6] = system: HLA-matched B cells infected with VSVg-pseudotyped HIV; format: cell-based, human
[7] = system: PBMC cytosolic extracts; assay: HIV epitope processing assay; format: biochemical, human
[8] = system: purified mouse or human 20S proteasomes; conditions: ref [30]–[32]; cited from earlier work
[9] = system: proteasomal and aminopeptidase activities; assay: Proteasomal and aminopeptidase activities in PBMC; format: cell-based, human; conditions: unpublished data
[10] = in vitro; conditions: human, s9

CC[C@H](C)[C@H](NC(=O)[C@@H](NC(=O)[C@H](CCC(=O)O)NC(=O)[C@@H]1CCCN1C(=O)[C@H](CO)NC(=O)[C@H](Cc1ccccc1)NC(=O)[C@H](C)NC(=O)[C@@H](N)CCCCN)C(C)C)C(=O)N1CCC[C@H]1C(=O)N[C@@H](CCSC)C(=O)N[C@@H](Cc1ccccc1)C(=O)O [KF11]
half-life [1]: 25.7 min

CC(C)CN(C[C@@H](O)[C@H](Cc1ccccc1)NC(=O)O[C@H]1CO[C@H]2OCC[C@H]21)S(=O)(=O)c1ccc(N)cc1 [Darunavir]
Effect on chymotryptic activity of proteasome [2]: did not change
Effect on proteasomal caspase-like activity [3]: not affected
Effect on proteasome tryptic activity [4]: not affected
Effect on aminopeptidase activities [5]: no change

CC(C)(C)NC(=O)[C@@H]1CN(Cc2cccnc2)CCN1C[C@@H](O)C[C@@H](Cc1ccccc1)C(=O)N[C@H]1c2ccccc2C[C@H]1O [Indinavir]
Effect on proteasomal caspase-like activity [3]: not affected
Effect on proteasome tryptic activity [4]: not affected
Effect on aminopeptidase activities [5]: no change
Killing of HIV-infected cells by A11-ATK9 CTL, reduced by (fold vs DMSO) [6]: 3 fold
Killing of HIV-infected cells by B57-KF11 CTL, reduced by (fold vs DMSO) [6]: 1.9 fold

CC(C)C[C@H](NC(=O)[C@@H](O)[C@H](N)Cc1ccccc1)C(=O)O [Bestatin]
Aminopeptidase activity reduced by (fold compared to the control) ([5]; 120 µM): 20 fold
Aminopeptidase activity, max slope of fluorescence emission ([5]; PBMC, 120 µM inhibitor, Leu-amc, control max slope 145.35): 7.25

CC(C)(C)NC(=O)[C@@H]1C[C@@H]2CCCC[C@@H]2CN1C[C@@H](O)[C@H](Cc1ccccc1)NC(=O)[C@H](CC(N)=O)NC(=O)c1ccc2ccccc2n1 [Saquinavir]
2-ISW9 ([…]) precursor production vs control or Kaletra treatment ([7]; 3ISW9 degradation, 10 µM): at least twice less
Activity of purified mouse or human 20S proteasomes and proteasome activity in immortalized cells [8]: inhibit

Nc1ccn([C@@H]2CS[C@H](CO)O2)c(=O)n1 [lamivudine, Lamivudine]
Effect on the proteasomal and aminopeptidase activities [9]: did not have any significant effect

CC(C)c1nc(CN(C)C(=O)N[C@H](C(=O)N[C@@H](Cc2ccccc2)C[C@H](O)[C@H](Cc2ccccc2)NC(=O)OCc2cncs2)C(C)C)cs1 [Ritonavir]
Effect on proteasomal caspase-like activity [3]: did not enhance
ISW9 as % of total peptides ([7]; 3ISW9 degradation, 10 µM PI, 60 min, 3% in control): 14%
Production of A25-QW11 epitope from 3ISW9 ([7]; supplemental figure 3): reduced
Production of B15-HL9 epitope from 3ISW9 ([7]; supplemental figure 3): reduced
Kinetics of killing and maximum lysis by B57-ISW9 CTL [6]: enhanced
Kinetics of killing and maximum lysis by B57-KF11 CTL [6]: slower and the maximum lysis reduced
Activity of purified mouse or human 20S proteasomes and proteasome activity in immortalized cells [8]: inhibit
Cytosolic stability of optimal epitopes derived from CMV, HCV, Influenza or EBV ([1]; several peptides, unpublished data): increasing

COC(=O)N[C@H](C(=O)N[C@@H](Cc1ccccc1)[C@@H](O)CN(Cc1ccc(-c2ccccn2)cc1)NC(=O)[C@@H](NC(=O)OC)C(C)(C)C)C(C)(C)C [Atazanavir]
Effect on chymotryptic activity of proteasome [2]: did not change
Effect on proteasome tryptic activity [4]: not affected
Effect on aminopeptidase activities [5]: no change
A02-SL9 epitope half-life reduced by (fold vs control) ([1]; PBMC extracts pretreated with 2 µM or 5 µM PI): 1.33 fold

Cc1c(O)cccc1C(=O)N[C@@H](CSc1ccccc1)[C@H](O)CN1C[C@H]2CCCC[C@H]2C[C@H]1C(=O)NC(C)(C)C [Nelfinavir]
Effect on proteasomal caspase-like activity [3]: not affected
Effect on killing of HIV-infected cells by B57-ISW9 CTL [6]: had no effect
Killing of HIV-infected cells by A11-ATK9 CTL, reduced by (fold vs DMSO) [6]: 4.8 fold
Killing of HIV-infected cells by B57-ISW9 CTL, inhibited (fold vs DMSO) [6]: 1.2 fold
Killing of HIV-infected cells by B57-KF11 CTL, reduced by (fold vs DMSO) [6]: 2.44 fold
Lysis of HIV-infected cells by B57-TW10 CTL, decreased (fold vs DMSO) [6]: 1.46 fold
Activity of purified mouse or human 20S proteasomes and proteasome activity in immortalized cells [8]: inhibit
A02-SL9 epitope half-life reduced by (fold vs control) ([1]; […]): 1.25 fold

ISPRTLNAW [ISW9]
half-life [10]: 14.8 min

CC[C@H](C)[C@H](NC(=O)[C@H](C)N)C(=O)N[C@@H](Cc1ccccc1)C(=O)N[C@@H](CCC(N)=O)C(=O)N[C@@H](CO)C(=O)N[C@@H](CO)C(=O)N[C@@H](CCSC)C(=O)N[C@H](C(=O)N[C@@H](CCCCN)C(=O)O)[C@@H](C)O [ATK9]
half-life [1]: 37.2 min

CC(C)Nc1cccnc1N1CCN(C(=O)c2cc3cc(NS(C)(=O)=O)ccc3[nH]2)CC1 [Delavirdine]
Effect on the proteasomal and aminopeptidase activities [9]: did not have any significant effect
